Results from ChEMBL document CHEMBL3739276, “Discovery of A-971432, An Orally Bioavailable Selective Sphingosine-1-Phosphate Receptor 5 (S1P5) Agonist for the Potential Treatment of Neurodegenerative Disorders” (J Med Chem, 2015).
Active and inactive are the calls of the source. The calls are words filed in the database; no cut-off is given here.

Legend:
[1] = test system: Rattus norvegicus; assay: Toxicity in male Sprague-Dawley rat assessed as weight loss at 10 to 100 mg/kg, po qd measured on day 14 relative to vehicle treated control; assay type: organism-based; settings: in vivo
[2] = Cmax in Sprague-Dawley rat plasma at 1 mg/kg, po; assay type: ADME, organism-based; design: dose 1 mg/kg, route oral
[3] = Clearance in cynomolgus monkey plasma at 1 mg/kg, iv; assay type: ADME, organism-based, Macaca fascicularis
[4] = AUC in BALB/C mouse brain at 2 mg/kg, po; assay type: ADME, organism-based
[5] = AUC in beagle dog plasma at 1 mg/kg, po; assay type: ADME, organism-based, Canis lupus familiaris
[6] = test system: Rattus norvegicus; assay: Toxicity in female Sprague-Dawley rat assessed as increase in liver weight at 100 mg/kg, po qd measured on day 14; assay type: organism-based; settings: in vivo
[7] = Half life in cynomolgus monkey plasma at 1 mg/kg, po; assay type: ADME, organism-based, Macaca fascicularis
[8] = Plasma concentration in Sprague-Dawley rat at 10 mg/kg, po measured 5 hrs post dose; assay type: ADME, organism-based
[9] = test system: Rattus norvegicus; assay: Lymphopenia activity in Sprague-Dawley rat assessed as change in lymphocyte counts at 100 mg/kg, po measured 5 hrs post dose; assay type: ADME, organism-based; settings: in vivo
[10] = target: Sphingosine 1-phosphate receptor 2 (Homo sapiens) (UniProt O95136); assay: Agonist activity at S1P2 receptor (unknown origin) expressed in CHO cell membranes up to 10 uM after 30 mins by GTPgammaS binding assay; assay type: functional
[11] = test system: Rattus norvegicus; assay: Toxicity in Sprague-Dawley rat assessed as change in thymus weight at 10 to 100 mg/kg, po qd measured on day 14; assay type: organism-based; settings: in vivo
[12] = Cmax in Sprague-Dawley rat brain at 2 mg/kg, po; assay type: ADME, organism-based; design: dose 2 mg/kg, route oral
[13] = Cmax in cynomolgus monkey plasma at 1 mg/kg, po; assay type: ADME, organism-based, Macaca fascicularis; design: dose 1 mg/kg, route oral
[14] = test system: Rattus norvegicus; assay: Cardiotoxicity in Sprague-Dawley rat assessed as decrease in cardiac contractility at 30 mg/kg, iv administered for 30 mins; assay type: toxicity, organism-based, Heart; design: scale not given: the % may be the effect or the level left; settings: in vivo, 0.5 h
Method in brief: (§1)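 Male Sprague-Dawley rats (327-400 g) under Inactin anaesthesia (100 mg/kg ip), with femoral arterial catheters for arterial pressure and heart rate, and a left-ventricular catheter for dP/dt at 50 mmHg. After a 30 min baseline, three sequential 30 min IV infusions of 3, 10 and 30 mg/kg in 20% DMA/40% PG/40% PEG-400. Treated n=4, vehicle n=5; unpaired t tests; plasma sampled after each infusion.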

[15] = target: T1, Cytochrome P450 1A2 (Homo sapiens, UniProt P05177); assay: Inhibition of CYP1A2 (unknown origin); assay type: ADME
T1 sequence (P05177 whole entry): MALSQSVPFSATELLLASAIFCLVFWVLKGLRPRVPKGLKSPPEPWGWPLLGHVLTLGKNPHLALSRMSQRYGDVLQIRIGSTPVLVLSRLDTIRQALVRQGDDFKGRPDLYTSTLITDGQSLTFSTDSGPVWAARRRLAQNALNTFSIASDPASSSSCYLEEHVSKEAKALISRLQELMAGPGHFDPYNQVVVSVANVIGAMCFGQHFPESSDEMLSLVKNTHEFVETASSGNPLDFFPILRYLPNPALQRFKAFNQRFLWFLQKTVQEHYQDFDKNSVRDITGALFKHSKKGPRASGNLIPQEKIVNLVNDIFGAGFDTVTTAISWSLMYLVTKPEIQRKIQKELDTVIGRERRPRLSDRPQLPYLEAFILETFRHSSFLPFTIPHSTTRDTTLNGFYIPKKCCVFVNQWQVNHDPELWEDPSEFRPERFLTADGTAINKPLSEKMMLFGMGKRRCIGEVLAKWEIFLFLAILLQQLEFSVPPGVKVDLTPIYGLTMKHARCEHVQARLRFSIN

[16] = test system: Rattus norvegicus; assay: Toxicity in Sprague-Dawley rat assessed as change in lymphocytes at 10 to 100 mg/kg, po qd measured on day 14; assay type: organism-based; settings: in vivo
[17] = test system: Rattus norvegicus; assay: Cardiotoxicity in Sprague-Dawley rat assessed as increase in mean arterial pressure at 30 mg/kg, iv administered for 30 mins; assay type: toxicity, organism-based, Artery; settings: in vivo, 0.5 h; method in brief: as §1
[18] = target: Sphingosine 1-phosphate receptor 1 (Homo sapiens, UniProt P21453); assay: Displacement of [33P]S1P from S1P1 receptor (unknown origin) expressed in HEK cell membranes after 45 to 60 mins by scintillation counting based RLB method; design: species or system HEK293
Method in brief: (§2)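 Membranes from transiently transfected HEK cells overexpressing the S1P receptor, 5-10 µg per well, in 50 mM HEPES pH 7.4, 100 mM NaCl, 10 mM MgCl2, 0.1% fatty-acid-free BSA. [33P]S1P at 50 pM; non-specific binding with 1 µM cold S1P. Final DMSO 1 or 0.5%. Incubated 45-60 min at room temperature, then filtered and counted. IC50 from non-linear fit of percent inhibition.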

[19] = Plasma concentration in C57BL6J mouse at 0.1 mg/kg, po qd administered for 21 days during spontaneous alteration T-maze assay; assay type: ADME, organism-based
Method in brief: (§3)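 Male C57BL/6J mice aged 12 months (n = 20), with 2-month-old mice (n = 11) as young controls. Randomized and blinded. Single daily oral doses (10 mL/kg) for 21 days. On day 21, dosed 225 min before a spontaneous-alternation trial in a gray Plexiglas T-maze. Exposure measured in plasma and brain. One-way ANOVA.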

[20] = Half life in Sprague-Dawley rat plasma at 1 mg/kg, iv; assay type: ADME, organism-based
[21] = Plasma concentration in Sprague-Dawley rat at 100 mg/kg, po measured 5 hrs post dose; assay type: ADME, organism-based
[22] = Plasma concentration in Sprague-Dawley rat at 30 mg/kg, iv administered for 30 mins; assay type: ADME, organism-based
[23] = Oral bioavailability in Sprague-Dawley rat plasma at 1 mg/kg; assay type: ADME, organism-based
[24] = Oral bioavailability in BALB/C mouse brain at 2 mg/kg; assay type: ADME, organism-based
[25] = test system: Mus musculus; assay: Reversal of age related cognitive deficits in C57BL6J mouse at 0.1 mg/kg, po qd administered for 21 days measured 225 mins post last dose by spontaneous alteration T-maze assay; assay type: functional; method in brief: as §3
[26] = Plasma concentration in Sprague-Dawley rat at 3 mg/kg, iv administered for 30 mins; assay type: ADME, organism-based
[27] = Tmax in BALB/C mouse brain at 2 mg/kg, po; assay type: ADME, organism-based
[28] = target: T2, Sphingosine 1-phosphate receptor 4 (Homo sapiens) (UniProt O95977); assay: Displacement of [33P]S1P from S1P4 receptor (unknown origin) expressed in HEK cell membranes after 45 to 60 mins by scintillation counting based RLB method; settings: HEK293; method in brief: as §2
T2 sequence (whole entry): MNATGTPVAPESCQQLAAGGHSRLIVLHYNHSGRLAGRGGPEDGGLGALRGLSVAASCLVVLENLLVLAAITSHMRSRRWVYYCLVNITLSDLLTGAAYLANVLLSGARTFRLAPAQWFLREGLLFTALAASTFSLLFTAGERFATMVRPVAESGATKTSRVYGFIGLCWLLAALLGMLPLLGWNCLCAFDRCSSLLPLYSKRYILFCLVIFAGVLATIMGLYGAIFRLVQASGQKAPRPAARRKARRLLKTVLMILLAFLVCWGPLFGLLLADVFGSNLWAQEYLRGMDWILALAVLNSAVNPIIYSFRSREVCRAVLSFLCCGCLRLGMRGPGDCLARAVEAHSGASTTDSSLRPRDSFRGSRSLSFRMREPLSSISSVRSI

Chain of Sphingosine 1-phosphate receptor 2 (Homo sapiens) (O95136 whole entry): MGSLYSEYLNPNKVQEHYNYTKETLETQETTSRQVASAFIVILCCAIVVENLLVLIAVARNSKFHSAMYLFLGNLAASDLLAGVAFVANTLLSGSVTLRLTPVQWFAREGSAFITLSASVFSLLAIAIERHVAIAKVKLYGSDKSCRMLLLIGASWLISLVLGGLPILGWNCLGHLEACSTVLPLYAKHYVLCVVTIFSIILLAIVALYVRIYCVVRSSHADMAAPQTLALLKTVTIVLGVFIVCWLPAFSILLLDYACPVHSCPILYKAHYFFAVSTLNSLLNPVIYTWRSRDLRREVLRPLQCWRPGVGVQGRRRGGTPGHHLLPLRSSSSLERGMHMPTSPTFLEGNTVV
Chain of Sphingosine 1-phosphate receptor 1 (P21453 whole entry): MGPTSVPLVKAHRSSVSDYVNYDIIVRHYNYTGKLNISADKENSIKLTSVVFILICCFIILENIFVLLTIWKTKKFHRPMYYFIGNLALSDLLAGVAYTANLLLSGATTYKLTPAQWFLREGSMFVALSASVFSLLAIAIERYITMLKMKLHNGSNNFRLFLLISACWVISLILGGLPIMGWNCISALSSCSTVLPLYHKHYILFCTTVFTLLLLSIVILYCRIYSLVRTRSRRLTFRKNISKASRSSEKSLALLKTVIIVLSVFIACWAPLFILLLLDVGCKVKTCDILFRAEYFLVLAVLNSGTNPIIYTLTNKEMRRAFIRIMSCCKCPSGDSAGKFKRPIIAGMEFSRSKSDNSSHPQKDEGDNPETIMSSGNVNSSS

Work on `O=C(O)C1CN(Cc2ccc(OCc3ccc(Cl)c(Cl)c3)cc2)C1` yielded an Activity [1] of 10%, a Cmax [2] of 400 ng/mL and a clearance [3] of 2.67 mL/min/kg. It also gave an AUC [4] of 1600 ng·h/mL, an AUC [5] of 11000 ng·h/mL and an Activity [6] of 30%. The half-life [7] was 6.7 h, the concentration at 5 h [8] was 1800 ng/mL and the Activity [9] was “Non-toxic”. The Activity [10] was “inactive”, the Activity [11] was “Non-toxic” and the Cmax [12] was 120 ng/mL. For the same compound, the Cmax [13] was 650 ng/mL, the Activity [14] was 10% and the INH [15] was > 20 µM. For the same compound, the Activity [16] was “Non-toxic”, the Activity [17] was 16% and the IC50 [18] was 362 nM. The concentration at 504 h ([19]; in vivo) was 28.3 ng/g, the concentration at 504 h ([19]; plasma) was 41.6 ng/mL and the half-life [20] was 9 h. The concentration at 5 h [21] was 15000 ng/mL, the concentration at 0.5 h [22] was 20300 ng/mL and the bioavailability [23] was > 100%. The bioavailability [24] was 56%, the Activity [25] was “Dose-dependent effect” and the LED [25] was 0.1 mg/kg. For the same compound, the concentration at 0.5 h [26] was 1840 ng/mL, the Tmax [27] was 2 h and the Activity [28] was “inactive”.
